Consider 7 compounds from ChEMBL document CHEMBL3611989, “Discovery and characterization of aryl isonitriles as a new class of compounds versus methicillin- and vancomycin-resistant Staphylococcus aureus” (Eur J Med Chem, 2015).

In brackets after ≈: the same amount, converted by molar mass.

A word on the MIC: it is the smallest concentration in the dilution series that meets the test's criterion for growth inhibition. For orientation: MBC means the lowest tested concentration that kills the bacteria rather than only halting them. Low readings indicate greater bactericidal potency, high ones weaker bactericidal potency.

Data set [1] in a line: Metabolic stability in human liver microsomes assessed as compound remaining incubated for 60 mins in absence of NADPH. The class given is ADME. To be noted: read-out: Stability. Background: Liver microsomes are a subcellular fraction often used to study metabolism.
Data set [2] is described as follows: Metabolic stability in human liver microsomes assessed as compound remaining incubated for 60 mins in presence of NADPH. To be noted: read-out: Stability. The class given is ADME.
The subject of data set [3] is Staphylococcus aureus. Kind of data set: Antimicrobial activity against methicillin-resistant Staphylococcus aureus USA200 assessed as reduction in bacterial growth incubated for 18 to 20 hrs at 37 degC by broth microdilution method. The class given is functional. A digest of the protocol: (§1)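 Modified CLSI broth microdilution. Bacterial suspension of about 1 × 10^5 CFU/mL in tryptic soy broth. Each agent was added in triplicate to the first row and serially diluted down the plate. Plates were incubated at 37 °C for 18-20 h. MIC was read as the lowest concentration with no visible growth.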
Background: In broth dilution the organism is exposed to a series of concentrations in liquid medium.

For data set [4], the system named is J774. Nature of the data set: Cytotoxicity against mouse J774 cells assessed as reduction in cell viability up to 64 uM incubated for 2 hrs by MTS assay. The class given is cell-based. To be noted: j774, 2 h. A digest of the protocol:
(§2)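 Murine J774 macrophages grown in DMEM with 10% FBS at 37 °C, 5% CO2. Compounds were tested in triplicate at 16, 32, 64 and 128 μM for 2 h, with DMSO-matched vehicle controls. MTS reagent was then added and absorbance read at OD490. Viability is given as percent of DMSO-treated cells (mean of triplicate ± standard deviation), compared by paired t-test (P < 0.05).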

For data set [5], the system named is Staphylococcus aureus. Nature of the data set: Antimicrobial activity against vancomycin-intermediate-resistant Staphylococcus aureus NRS1 assessed as reduction in bacterial growth incubated for 18 to 20 hrs at 37 degC by broth microdilution method. The class given is functional. A digest of the protocol: as §1
The test system of data set [6] is Staphylococcus aureus. Kind of data set: Antimicrobial activity against methicillin-resistant Staphylococcus aureus USA700 assessed as reduction in bacterial growth incubated for 18 to 20 hrs at 37 degC by broth microdilution method. The class given is functional. The essentials:
as §1

Data set [7] has as its system Staphylococcus aureus. Kind of data set: Antimicrobial activity against methicillin-sensitive Staphylococcus aureus NRS72 assessed as reduction in bacterial growth incubated for 18 to 20 hrs at 37 degC by broth microdilution method. The class given is functional. The essentials: as §1
Data set [8] concerns Staphylococcus aureus. Kind of data set: Antimicrobial activity against methicillin-resistant Staphylococcus aureus NRS119 assessed as reduction in bacterial growth incubated for 18 to 20 hrs at 37 degC by broth microdilution method. The class given is functional. The essentials:
as §1

In data set [9] the test system is Staphylococcus aureus. Nature of the data set: Antimicrobial activity against methicillin-resistant Staphylococcus aureus USA100 assessed as reduction in bacterial growth incubated for 18 to 20 hrs at 37 degC by broth microdilution method. The class given is functional. A digest of the protocol: as §1
The test system of data set [10] is J774. The class given is cell-based. To be noted: mouse, j774, 2 h, 128 µM.
The subject of data set [11] is Staphylococcus aureus. Nature of the data set: Antimicrobial activity against methicillin-resistant Staphylococcus aureus USA500 assessed as reduction in bacterial growth incubated for 18 to 20 hrs at 37 degC by broth microdilution method. The class given is functional. The essentials:
as §1

For data set [12], the system named is J774. Nature of the data set: Cytotoxicity against mouse J774 cells assessed as reduction in cell viability at 32 uM incubated for 2 hrs by MTS assay. The class given is cell-based. To be noted: j774, 2 h. The essentials: as §2
Data set [13] deals with J774. Nature of the data set: Cytotoxicity against mouse J774 cells assessed as reduction in cell viability at 64 uM incubated for 2 hrs by MTS assay. The class given is cell-based. To be noted: j774, 2 h. The essentials: as §2
On the technique in general: Tetrazolium assays rely on reduction of a dye to a coloured formazan, in cell work by metabolically active cells.

Data set [14] relates to Staphylococcus aureus. Nature of the data set: Antimicrobial activity against methicillin-resistant Staphylococcus aureus USA300 assessed as reduction in bacterial growth incubated for 18 to 20 hrs at 37 degC by broth microdilution method. The class given is functional. A digest of the protocol: as §1
For data set [15], the system named is Staphylococcus aureus. Nature of the data set: Antimicrobial activity against vancomycin-resistant Staphylococcus aureus VRS2 assessed as reduction in bacterial growth incubated for 18 to 20 hrs at 37 degC by broth microdilution method. The class given is functional. The essentials:
as §1

Data set [16] has as its system Staphylococcus aureus. Kind of data set: Bactericidal activity against methicillin-resistant Staphylococcus aureus USA300. The class given is functional.
A short description of data set [17]: Selectivity index, ratio of cytotoxicity against mouse J774 cells by MTS assay to MIC for methicillin-resistant Staphylococcus aureus. The class given is toxicity, cell-based. The following applies: read-out: Selectivity Index.
Data set [18] is described as follows: Kinetic solubility of the compound in PBS. The class given is physicochemical. The following applies: read-out: Kinetic_solubility.

For `CC(=O)CC(c1ccccc1)c1c(O)c2ccccc2oc1=O` (stereo not given) [WARFARIN], the remaining at 1 h was determined as 94% in data set [1] and 93% in data set [2].

Take `CC/C(=C\c1ccccc1)c1ccccc1`: the MIC in data set [3], in data set [5], in data set [6], in data set [7], in data set [8] and in data set [9] was greater than 128 µM in each case. Besides, the MIC in [11], in data set [14] and in [15] was greater than 128 µM throughout. Moreover, the Activity entry was “Non-toxic” in data set [4], “Toxic” in [10], “Non-toxic” in [12] and “Non-toxic” in data set [13].

As to `[C-]#[N+]c1ccccc1/C=C(\CC)c1ccccc1`, the MIC was found to be 16 µM (≈ 3.73 µg/mL) in data set [3]; 8 µM (≈ 1.87 µg/mL) in [5]; 8 µM (≈ 1.87 µg/mL) in data set [6]; 8 µM (≈ 1.87 µg/mL) in [7]; 64 µM (≈ 14.9 µg/mL) in data set [8]; 8 µM (≈ 1.87 µg/mL) in data set [9]. For the same compound, the MIC in [11], in data set [14] and in data set [15] was 32 µM (≈ 7.47 µg/mL) each time. Further, in data set [16], the MBC is greater than 128 µM. Also, the Activity result in [10], in data set [12] and in data set [13] was “Non-toxic” throughout.

In the case of `[C-]#[N+]c1ccccc1/C=C/c1ccccc1`, the selectivity ratio in data set [17] amounted to 16. Further, the MIC in data set [3] was 4 µM (≈ 0.821 µg/mL); in [5] it was 2 µM (≈ 0.411 µg/mL); in data set [6], 4 µM (≈ 0.821 µg/mL); in data set [8] it was 4 µM (≈ 0.821 µg/mL); in [9], 2 µM (≈ 0.411 µg/mL); in [11] it was 32 µM (≈ 6.57 µg/mL). Besides, the MIC stood at 4 µM (≈ 0.821 µg/mL) in data set [14] and 32 µM (≈ 6.57 µg/mL) in data set [15]. For the same compound, the remaining at 1 h was 51% in [1] and 24% in data set [2]. Besides, the Activity result in [4] is “Non-toxic”; in data set [10] it was “Toxic”; in data set [12], “Non-toxic”; in data set [13], “Non-toxic”. In addition, the solubility kinetic in data set [18] was 15.6 µM (≈ 3.2 µg/mL).

Regarding `[C-]#[N+]c1ccccc1/C=C/c1cccnc1`, the MIC came out at 32 µM (≈ 6.6 µg/mL) in data set [3]; 64 µM (≈ 13.2 µg/mL) in data set [5]; 32 µM (≈ 6.6 µg/mL) in [6]; 64 µM (≈ 13.2 µg/mL) in data set [7]; 64 µM (≈ 13.2 µg/mL) in data set [8]; 32 µM (≈ 6.6 µg/mL) in [9]. For the same compound, the MIC in data set [11] stood at 32 µM (≈ 6.6 µg/mL); in data set [14], 16 µM (≈ 3.3 µg/mL); in [15], 32 µM (≈ 6.6 µg/mL). Moreover, the Activity result in [10], in data set [12] and in data set [13] was “Non-toxic” in each case.

On to `[C-]#[N+]c1ccccc1/C=C/c1ccccc1F`, for which the MIC in data set [3] was 2 µM (≈ 0.446 µg/mL); in data set [5], 4 µM (≈ 0.893 µg/mL); in data set [6], 8 µM (≈ 1.79 µg/mL); in data set [7], 4 µM (≈ 0.893 µg/mL); in data set [8], 32 µM (≈ 7.14 µg/mL); in data set [9] it was 8 µM (≈ 1.79 µg/mL). The MIC was 16 µM (≈ 3.57 µg/mL) in data set [11], 16 µM (≈ 3.57 µg/mL) in data set [14] and 32 µM (≈ 7.14 µg/mL) in [15]. Moreover, the figures for the Activity entry in [10], in data set [12] and in [13] were “Toxic”, “Non-toxic” and “Non-toxic”, respectively.

For `[C-]#[N+]c1ccccc1/C=C/c1cccc(OC)c1`, the minimal inhibitory concentration (MIC) is 4 µM (≈ 0.941 µg/mL) in data set [3]; 4 µM (≈ 0.941 µg/mL) in data set [5]; 16 µM (≈ 3.76 µg/mL) in data set [6]; 8 µM (≈ 1.88 µg/mL) in data set [7]; 32 µM (≈ 7.53 µg/mL) in [8]; 8 µM (≈ 1.88 µg/mL) in [9]. Further, the figures for the MIC in [11], in data set [14] and in data set [15] were 32 µM (≈ 7.53 µg/mL), 16 µM (≈ 3.76 µg/mL) and 32 µM (≈ 7.53 µg/mL), respectively. Also, the Activity entry in data set [10], in data set [12] and in [13] was “Non-toxic” each time.
